CAL PDZ FP-1: CAL PDZ peptide-binding inhibitors, primary screen, biochemical, fluorescence polarization, Cer-tagged CAL PDZ, HTS; Golgi-associated PDZ and coiled-coil motif-containing protein (Homo sapiens), Q9HD26; inhibition, % at 20 µM; hit rate 0.02% among 330,000; purified CAL PDZ, TMR-peptide fluorescence polarization, 1 h;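 active = highest replicate inhibition of at least 40%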;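 also: plate controls were DMSO neutral control wells for no effect and unlabeled competitor peptide control wells for full effect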
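material = purified tagged CAL PDZ domain construct (CerCALP) | compound dosing = 20 µM, one dose | times = 1 h at RT | measured by = fluorescence polarization from S- and P-plane intensities, G-factor corrected | read-out = inhibition from polarization loss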
Rce1 inhib: yeast Rce1p protease inhibitors, primary screen, biochemical, fluorescence, cell-free homogeneous; yeast membranes, quenched prenylated peptide cleavage fluorescence; calls only; hit rate 0.27% among 290,000; AID 2563, 2010;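 active = fall in fluorescence gain of 50% or more versus controls, with final raw signal at or below 3038400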;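 also: plate controls were neutral control wells for no effect and wells lacking membranes for full effect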
Target sequence (Q03530 whole entry, looked up): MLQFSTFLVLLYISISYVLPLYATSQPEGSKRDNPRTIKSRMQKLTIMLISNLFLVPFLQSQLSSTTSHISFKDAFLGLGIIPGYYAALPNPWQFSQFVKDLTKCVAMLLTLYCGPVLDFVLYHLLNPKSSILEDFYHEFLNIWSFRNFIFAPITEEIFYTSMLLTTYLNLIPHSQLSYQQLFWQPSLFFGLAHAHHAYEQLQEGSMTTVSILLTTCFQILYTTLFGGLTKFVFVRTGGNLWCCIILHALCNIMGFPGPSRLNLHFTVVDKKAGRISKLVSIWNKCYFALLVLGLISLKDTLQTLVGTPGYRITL
AI-2 QS mod: Vibrio harveyi AI-2 quorum sensing modulators, primary screen, JMH597 strain, luminescence/OD600 ratio; hit rate 0.4% among 300,000; activity change, % at 7.5 µM; Vibrio harveyi JMH597 AI-2 luminescence/OD600 ratio, 9 h; hits give low values; strain lacks LuxN and CqsS sensors; 0 = neutral-control median; AID 2094, 2009; in the data active = activity change below about -75%, passing the limit was not always enough;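 also: luminescence divided by OD600 gain over 9 h not by final OD600 alone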
CAL PDZ FP-2: untagged CAL PDZ binding inhibitors, primary screen, biochemical, fluorescence polarization, HTS; Golgi-associated PDZ and coiled-coil motif-containing protein (Homo sapiens), Q9HD26; purified CAL PDZ, TMR-peptide fluorescence polarization, 1 h; inhibition, % at 24.9 µM; hit rate 0.92% among 300,000; AID 602252, 2012;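 active = mean inhibition of at least 30% with at least half of replicates also reaching 30%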;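 also: 0% = DMSO neutral control and 100% = excess unlabeled competitor peptide PRC23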
ARNT TACC3 PPI: disruptors of ARNT/TACC3 protein interaction, primary screen, biochemical, AlphaScreen, single concentration. hit rate 0.66% among 390,000. AID 623870, 2012. inhibition, % at 9.99 µM. AlphaScreen His-ARNT PAS-B/GST-TACC3 binding, luminescence; TACC3 fragment carries E629A point mutation. Transforming acidic coiled-coil-containing protein 3 (Homo sapiens), Q9Y6A5;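 active = mean inhibition of replicates at least 50% and at least half of replicates each reaching 50%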;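 also: 0% = complete ARNT plus TACC3 wells and 100% = ARNT alone without TACC3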
Starred values were filed as active, the others as inactive; i = inactive; / = no result given; + = active, no number. The list is not random: actives were taken first. Their share in the collection is about 1.7%.

SMILES	CAL PDZ FP-1	Rce1 inhib	AI-2 QS mod	CAL PDZ FP-2	ARNT TACC3 PPI
CCOC(=O)C1=NOC(CNC(=O)c2c(-c3ccccc3Cl)noc2C)C1 (centres undefined)	0.1	i	1.4	-6.6	/
O=C(CC1C(=O)NCCN1Cc1cccc(F)c1)NCCCCCN1CCOCC1 (centres undefined)	-1.1	i	12.3	48.3*	-0.5
O=[N+]([O-])c1ccc(S(=O)(=O)N2CCSC2c2ccco2)cc1 (centres undefined)	-0.9	i	19.0	1.2	2.0
O=C(CSc1nnc(SCc2ccc(Cl)cc2)s1)N/N=C/c1ccc(C(=O)O)cc1	-2.7	i	15.2	46.7*	-2.0
CCOc1cc2nc(-c3ccc(OC)c(OC)c3)nc(NCCCN3CCOCC3)c2cc1OC	-6.7	i	-0.4	-1.9	54.8*
O=C(NC1CCN(C(=O)Nc2cccc(Cl)c2)CC1)c1ccco1	-0.1	/	/	58.1*	5.6
COc1cccc(/C=N/N2C(=O)CSC2=S)c1O	0.8	i	11.8	-3.9	67.0*
O=C(CCN1C(=O)/C(=C\c2ccccc2Cl)SC1=S)Nc1cccnc1	-1.3	i	9.7	66.4*	-8.3
CC(=O)c1ccc(N2CCN(S(=O)(=O)c3c(C(=O)N4CCCC4)c(C)n(C)c3C)CC2)cc1	-1.1	i	22.9	80.2*	-1.1
COc1cc(C(=O)NCC(=O)OCC(=O)Nc2nnc(-c3ccccc3)o2)cc(OC)c1OC	-3.4	i	19.9	-4.0	/
Cc1ccc(SCc2nc(N)nc(Nc3ccccc3C)n2)c(C)c1	-2.0	i	9.2	-0.7	2.6
S=C(Nc1ccccc1)Nc1ccc(Cl)cn1	-0.2	i	43.3	3.9	0.5
Nc1cc(=O)[nH]c(SCCSc2ccc(F)cc2)n1	-2.7	i	11.5	-1.1	-5.6
O=C(NCCN1CCOCC1)/C(=C\c1ccc(Br)cc1)NC(=O)c1cccs1	-3.3	i	17.4	-2.3	-12.8
N#Cc1ccc(-c2nc3ccc(Br)cc3c(=O)n2O)cc1	-0.3	i	-110.6*	-4.4	1.3
Cc1ccc(S(=O)(=O)N2CCC(c3nc4c(nnn4Cc4ccccc4)c(=O)[nH]3)CC2)cc1	-1.2	i	35.2	0.7	/
CCc1cccc(NC(=O)CCc2nc(-c3cccs3)no2)c1	0.3	i	-39.0	/	-9.4
COc1ccc(CC(=O)OCC(=O)Nc2ccc(Br)cc2)cc1	-4.3	+	22.8	-1.5	/
Fc1ccc(-c2cc3nc(-c4ccccc4)cc(N4CCN(CCN5CCOCC5)CC4)n3n2)cc1	-5.2	+	-12.6	-1.4	-24.9
CC(C)=C(NC(=O)c1ccccc1)C(=O)NCCc1nc2ccccc2[nH]1	-0.3	i	12.1	37.6*	1.3
C[C@@H]1CN([C@@H](C)CO)C(=O)Cc2cc(NC(=O)CCCCCC(=O)Nc3ccccc3N)ccc2O[C@@H]1CN(C)Cc1ccc(Oc2ccccc2)cc1	/	/	/	/	25.5
CCCn1c2c(c(O)c(C(=O)NCCCN(CC)CC)c1=O)CCCC2	/	i	1.4	-5.0	-15.8
Cc1ccc(Cc2c[nH]c(=S)s2)cc1	0.2	i	-88.9*	/	-0.8
CCN(CC)S(=O)(=O)c1ccc(O)c(NC(=O)CN2CCc3ccccc3C2)c1	-1.7	i	26.5	45.3*	-0.6
NS(=O)(=O)c1ccc2nc(NC(=O)c3ccc4ncsc4c3)sc2c1	-2.4	i	-3.8	3.9	-4.0
SMILES	CAL PDZ FP-1	Rce1 inhib	AI-2 QS mod	CAL PDZ FP-2	ARNT TACC3 PPI
CCn1c(SCc2cccnc2)nc2c1c(=O)n(C)c(=O)n2C	0.4	i	14.3	-10.2	0.1
O=S(=O)(c1ccc(Cl)cc1)N1CCSC1c1ccco1 (centres undefined)	13.9	i	25.5	164.4*	29.7
COc1cc2c(cc1OC)-c1cc(Nc3ccc(C(=O)O)cc3)nc(=O)n1CC2	-1.0	i	12.4	-4.2	46.3*
O=C1CN(C(=O)COC(=O)C23CC4CC(CC(O)(C4)C2)C3)c2ccccc2N1	0.0	i	1.7	38.7*	-0.2
CCn1cc(/C=C(\NC(=O)c2ccccc2F)C(=O)N2CCCC2)c2ccccc21	-1.5	+	-2.1	-3.1	-9.0
COc1ccccc1CN(C)S(=O)(=O)c1cccs1	-0.6	/	/	64.1*	-0.7
COc1ccc(-c2cc(C(=O)Nc3ccccc3)on2)cc1	-1.4	i	17.6	/	1.6
O=C(Nc1ccncc1)Nc1cccc(Cl)c1	-7.1	i	10.2	-1.0	-3.6
O=C(NC1CCCCC1)C(=O)N(Cc1cccnc1)C(C(=O)NCc1ccco1)c1ccccc1 (centres undefined)	/	i	-1.2	/	/
N#Cc1cccc2c1-c1ccccc1/C2=N/NC(N)=S	-0.3	i	-2.0	56.1*	12.7
CCc1ccc(NC(=O)c2n[nH]c(=O)c3ccccc23)cc1	-1.8	i	45.5	-0.5	-11.7
O=C(N/N=C/c1c[nH]c2ccccc12)c1ccncc1	-0.3	i	-1.5	3.6	-0.8
CN(C)c1ccc(C(=S)Nc2ccccc2)cc1	0.2	i	30.4	2.4	5.3
O=C1CN(C(=O)COc2ccccc2F)c2ccccc2N1	-0.6	i	-1.2	-2.4	24.5
O=c1[nH]c(Nc2ccc(F)cc2)cc2ccccc12	-2.6	i	30.0	0.4	38.4
Oc1ccc(Br)cc1CNc1cccc2cccnc12	0.0	i	2.5	-5.5	49.3*
CC1(C)CC(=O)C(C=NCCN2CCNC2=O)=C(O)C1	0.3	i	18.0	52.2*	-9.2
O=C1NC(=O)C(c2cn(-c3ccccc3)nc2-c2ccc(F)cc2)N1 (centres undefined)	0.1	/	-86.2*	2.8	-4.6
CCOc1ccc(S(=O)(=O)Nc2cc(OC)c(OC)cc2C(=O)O)cc1	-0.7	+	34.6	/	-6.5
c1cc2c(cc1Cn1cnnn1)OCO2	-1.6	i	37.4	62.4*	-3.5
CO[C@@H](CN(C)S(=O)(=O)c1ccc(Cl)cc1)[C@@H](C)CN(C(=O)Nc1ccccc1F)[C@H](C)CO	/	/	/	/	5.9
C=C1c2cccc(O)c2C(O)=C2C(=O)[C@]3(O)C(O)=C(C(N)=O)C(=O)[C@@H](N(C)C)[C@@H]3[C@@H](O)[C@H]12	0.7	i	-83.3*	10.7	60.7*
CCN(CC)S(=O)(=O)c1ccc(N2CCOCC2)c(NC(=O)C2CCCC2)c1	-0.3	i	15.5	-3.1	-21.1
COc1cccc(S(=O)(=O)N[C@@H]2CC[C@@H](CCNC(=O)Nc3cc(F)ccc3F)O[C@H]2CO)c1	/	/	/	/	5.1
O=C(N/N=C/c1c[nH]c2ccccc12)c1ccccc1	-0.2	i	2.8	37.5*	3.1

Screens deposited in PubChem BioAssay by Broad Institute.
